Laboratory results: paper PMC12145421 (NPJ Science of Food, 2025)
Values after ≈ are worked out from the molar mass of the structure shown.

What was measured:
[1] = Solubility studies of CoQ10 in water by HPLC; assay type: physicochemical
Method in brief: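 The powder was mixed with an equal volume of water to give a supersaturated solution. It was shaken at 200 rpm in a 25 °C water bath for 24 h. CoQ10 was measured by HPLC on a C8 column at 45 °C with methanol at 1 mL/min, against a 0.05–25 μg/mL standard curve. Triplicate independent experiments; mean ± SD.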

[2] = In vivo bioavailability study, plasma CoQ10 after oral administration to rats; details: male, SD, rat, 15 mg/kg
Method in brief: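 Six-week-old SPF male rats (180–200 g), acclimatised ≥3 days at 23–25 °C with a 12 h light/dark cycle, n = 5 per group, fasted 12 h. Oral 15 mg/kg dose in 0.5% (w/v) sodium CMC. Tail-vein blood at 0, 0.5, 1, 2, 4, 8, 12 and 24 h. Plasma extracted with n-propanol and assayed by HPLC against a 0–3000 ng/mL plasma standard curve. Non-compartmental model; AUC by linear trapezoid.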

`COC1=C(OC)C(=O)C(C/C=C(\C)CC/C=C(\C)CC/C=C(\C)CC/C=C(\C)CC/C=C(\C)CC/C=C(\C)CC/C=C(\C)CC/C=C(\C)CC/C=C(\C)CCC=C(C)C)=C(C)C1=O` [CoQ10, Coenzyme Q10] gave a solubility at 24 h [1] of 2.3 µg/mL (≈ 2.66 µM), an AUC(0-t) [2] of 196 ± 96.9 ng·h/mL and a Cmax [2] of 50.3 ± 5.7 ng/mL. It also gave a Tmax ([2]; Tmax, rats, oral, n = 5, plasma CoQ10) of roughly 1 h.
